Here are results for three molecules from article PMC6785838 (Journal of peptide science : an official publication of the …, 2019).

The nature of series [1]: Stability test of Sec-containing peptides in oxygenated buffer. Type of series: physicochemical. The following applies: for β-syn elimination: dehydroalanine-containing peptide (species D) by MS: 96 h in oxygenated KP buffer pH 8.0, 25 °C, positive ESI-MS, linear ion trap; for Deselenization seen as red selenium precipitate / color change: peptide 1 mM in oxygenated KP buffer pH 8.0, 96 h, visual inspection. The procedure, abridged:
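Test peptides incubated in oxygenated KP buffer, pH 8.0, at 25 °C. Aliquots taken at 24, 48 and 96 h and centrifuged to pellet precipitated selenium. For MS, samples from time zero and 96 h were infused through a guard column at 10 μL/min into 100 μL/min 50/50 water/acetonitrile with 0.1% formic acid, using positive ESI and a linear ion trap scan over m/z 200–1800. Tubes with 1 mM peptide were photographed.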

The conditions of series [2]: cited from earlier work.

Turning to “H-(αMe)Sec-Gly-Thr-Thr-Val-Arg-Asp-Tyr-Thr-Gln-OH [peptide 11]”, in series [1], the “β-syn elimination: dehydroalanine-containing peptide (species D) by MS” value is given as “absent” and the “Deselenization seen as red selenium precipitate / color change” value is listed as “no color change was observed”.

For the molecule `O=c1c2ccccc2[se]n1-c1ccccc1` [ebselen, 2-phenyl-1,2-benzisoselenazol-3(2H)-one], the Water solubility result in series [2] was “not water soluble”.

As to “H-Sec-Gly-Thr-Thr-Val-Arg-Asp-Tyr-Thr-Gln-OH [peptide 12]”, in series [1], the “β-syn elimination: dehydroalanine-containing peptide (species D) by MS” value is on record as “β-syn elimination occurred” and the “Deselenization seen as red selenium precipitate / color change” value is “red precipitate clearly forms”.
